According to PubChem BioAssay:
Unmarked numbers belong to inactive results. For some assays here: Entries with a potency or affinity are not part of this list. Activity calls are given as the source filed them.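 Rule for the calls, unless noted: active = active in primary screen and both duplicates, each dropping signal beyond three positive-control SD with fluorescence still positive; inactive = the rest.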

Biological target: Short transient receptor potential channel 4 (Mus musculus) (UniProt Q9QUQ5)
Experiment: TRPC4 positive allosteric modulators, dose response, cell-based, HEK293 TRPC4/mu-opioid, Fluo-4 calcium, EC20 DAMGO (AID 434941;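 active = earlier screen potentiator hit that boosts the TRPC4 ion channel at some dose, with a dose response; inactive = no potentiation, no dose response, or not a prior hit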;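 note: calcium entry triggered by an EC20 dose of DAMGO at the co-expressed mu-opioid receptor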)
Conditions: HEK293 TRPC4/mu-opioid cells, Fluo-4 calcium fluorescence; series mostly up to 20 µM; potentiation ratio: at the top concentration

Short transient receptor potential channel 4 (Mus musculus), sequence (Q9QUQ5 whole entry, looked up): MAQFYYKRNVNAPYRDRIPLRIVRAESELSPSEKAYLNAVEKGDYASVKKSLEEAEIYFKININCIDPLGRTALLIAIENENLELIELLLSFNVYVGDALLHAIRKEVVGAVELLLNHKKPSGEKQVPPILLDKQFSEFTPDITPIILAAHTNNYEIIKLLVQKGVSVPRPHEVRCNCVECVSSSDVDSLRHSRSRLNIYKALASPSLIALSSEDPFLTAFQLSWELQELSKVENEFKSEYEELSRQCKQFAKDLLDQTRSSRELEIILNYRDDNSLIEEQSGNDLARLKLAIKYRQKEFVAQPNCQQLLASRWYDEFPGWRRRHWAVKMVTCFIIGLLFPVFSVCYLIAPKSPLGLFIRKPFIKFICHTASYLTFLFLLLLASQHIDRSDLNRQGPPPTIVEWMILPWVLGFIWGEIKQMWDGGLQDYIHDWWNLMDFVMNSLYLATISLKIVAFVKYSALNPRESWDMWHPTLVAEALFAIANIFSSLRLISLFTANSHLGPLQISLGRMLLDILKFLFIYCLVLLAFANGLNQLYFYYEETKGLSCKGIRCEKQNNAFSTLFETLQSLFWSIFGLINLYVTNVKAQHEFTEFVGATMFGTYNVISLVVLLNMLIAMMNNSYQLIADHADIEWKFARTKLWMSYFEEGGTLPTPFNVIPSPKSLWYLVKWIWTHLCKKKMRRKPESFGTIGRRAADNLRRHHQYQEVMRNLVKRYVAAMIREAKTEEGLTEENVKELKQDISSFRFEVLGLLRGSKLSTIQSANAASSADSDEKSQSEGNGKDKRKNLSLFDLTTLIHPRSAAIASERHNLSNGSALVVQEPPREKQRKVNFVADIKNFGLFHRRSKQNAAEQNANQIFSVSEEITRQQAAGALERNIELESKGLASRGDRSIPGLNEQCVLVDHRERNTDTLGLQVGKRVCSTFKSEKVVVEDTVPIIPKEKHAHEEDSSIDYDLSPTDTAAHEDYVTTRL

Row | SMILES | potentiation ratio
1 | CN(C)CCCN(Cc1cc2cc3c(cc2[nH]c1=O)OCO3)C(=S)NCc1ccco1 | 1.29
2 | Cc1cc(OCC(=O)Nc2ccc(N3CCN(C)CC3)cc2)ccc1Cl | -12.1
3 | O=C(Nc1ccccc1Oc1cccnc1)C1CCCN(Cc2ccc(F)cc2)C1 (stereo not given) | 0.75
4 | Cc1ncsc1CCOC(=O)c1cccc([N+](=O)[O-])c1 | -0.44
5 | N#C/C(=N\Nc1cccc([N+](=O)[O-])c1)C(=O)c1ccc(Br)cc1 | 2.55
6 | CC(NC(=O)c1ccco1)C(c1cccs1)N1CCN(c2ccccc2)CC1 (stereo not given) | -16.8
7 | O=C(Cc1ccccc1[N+](=O)[O-])OCc1cccc([N+](=O)[O-])c1 | 1.95
8 | CCOc1cc(CNCCCN2CCOCC2)cc(Br)c1OCc1ccccc1Cl | -7.16
9 | O=C(NCCN1CCOCC1)c1cc2sccc2n1Cc1ccc(F)cc1 | 1.73
10 | Cn1c(-c2ccc(F)cc2)cnc1NCc1ccc(F)cc1F | 0.6
11 | Cc1[nH]c2ccc(C(=O)OC(C)C(=O)N(C)c3ccccc3)cc2c1C (stereo not given) | 1.48
12 | COc1cc(/C=C2\SC(=O)N(c3ccccc3Cl)C2=O)cc([N+](=O)[O-])c1O | 1.74
13 | Cc1ccc2nc(C)cc(Nc3ccc4c(c3)OCCO4)c2c1 | -8.82
14 | CC1CCN(CCCOc2ccc(OCc3ccccc3)cc2)CC1 | -4.85
15 | COCCn1c(SCC(=O)c2ccccc2)nc2ccccc2c1=O | 1.8
16 | O=C(c1ccco1)N1CCN(C/C=C/c2ccccc2)CC1 | -3.21
17 | Nc1cc(N2CCCCC2)c([N+](=O)[O-])cc1Cl | -0.17
18 | Cc1cc(Cl)c2oc(C(=O)N(C)Cc3nccn3C)c(C)c2c1 | 3.67
19 | COc1ccccc1C(=O)Nc1ccc2c(c1)CCCN2C(=O)c1cccs1 | 3.42
20 | COCCNc1c2c(nc3ccccc13)CCC2 | 0.83

Row | SMILES | potentiation ratio
21 | Cc1onc(-c2c(F)cccc2Cl)c1C(=O)N(C)CC(=O)Nc1cccc(F)c1 | -14.3
22 | Cc1cc(C)c(S(=O)(=O)c2ccccc2C)c(OCC(C)(C)C)n1 | 1.84
23 | CCCn1c(=O)c2ccccc2n2c(SCCOc3ccccc3)nnc12 | 1.25
24 | CCOc1ccccc1N(C(=O)c1snc(C(N)=O)c1N)C(C(=O)NCc1ccccc1)c1ccc(O)cc1 (stereo not given) | 1.25
25 | Cc1oc(-c2ccoc2)nc1CN(Cc1ccccc1)CC1CC1 | -0.25
26 | CCCN1CN(Cc2ccco2)c2nc3ccccc3n2C1 | -1.38
27 | O=C(O)c1ccc(CSc2nc(-c3ccc(Cl)cc3)cc(C(F)(F)F)n2)cc1 | -1.85
28 | CCCCc1nc2ccccc2c(N)c1CCC (tested in a mixture with another compound) | -2.62
29 | CCOC(=O)c1c(NC(=O)/C=C/C(=O)O)sc(C)c1-c1ccc(C(C)(C)C)cc1 | -27.1
30 | C=C(C)Cn1c(SCC)nc2ccccc2c1=O | -0.03
31 | O=C(Nc1ccccc1N1CCN(C(=O)c2ccc(Cl)cc2)CC1)c1cccc([N+](=O)[O-])c1 | 2.86
32 | CCOC(=O)C1(CCc2ccccc2)CCN(Cc2ccccn2)CC1 | -4.76
33 | c1csc(CNc2nc(-c3cccs3)nc3ccccc23)c1 | -2.08
34 | O=C(c1cccc(C(=O)N2CCN(c3ccccc3)CC2)c1)N1CCN(c2ccccc2)CC1 | 2.01
35 | CCCCN(CCCC)/C(N)=N/c1nc(C)cc(C)n1 | 1.36
36 | O=C(C1CCN(CC2CC=CCC2)CC1)N(CCc1ccccc1)Cc1ccccc1 (stereo not given) | -12.7
37 | CCOC(=O)c1c(NC(=O)C2CC(Cl)=CCC2C(=O)O)sc2c1CCCCC2 (stereo not given) | -19.2
38 | COc1ccc(C)cc1N(C(=O)c1snc(C(N)=O)c1N)C(C(=O)NC1CCCCC1)c1ccc(C)o1 (stereo not given) | 1.87
39 | CCOC(=O)c1c(N)sc(C(O)(C(F)(F)F)C(F)(F)F)c1-c1ccccc1 | -9.84
40 | CNc1nc(NCc2ccccc2)c2ccccc2n1 | -5.67

Biological target: Short transient receptor potential channel 6 (Mus musculus) (UniProt Q61143)
Experiment: inhibition of mouse TRPC6 channel, confirmation, selectivity assay for TRPC4 inhibitor project, cell-based, HEK293, membrane potential dye, duplicate (AID 434948)
Conditions: HEK293 TRPC6, membrane potential dye fluorescence, at 10 µM, stimulated with maximal-effect acetylcholine; hits give high values
Summary of the method: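 Times: 45 min RT dye load, 110 s compound, 110 s agonist read | Assay system: HEK293 cells expressing mouse TRPC6 channel | Detection: Kinetic membrane potential dye fluorescence | Replicates: Duplicate testing | Read-out: Control-normalized integrated fluorescence ratio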

Short transient receptor potential channel 6 (Mus musculus), sequence (Q61143 whole entry, looked up): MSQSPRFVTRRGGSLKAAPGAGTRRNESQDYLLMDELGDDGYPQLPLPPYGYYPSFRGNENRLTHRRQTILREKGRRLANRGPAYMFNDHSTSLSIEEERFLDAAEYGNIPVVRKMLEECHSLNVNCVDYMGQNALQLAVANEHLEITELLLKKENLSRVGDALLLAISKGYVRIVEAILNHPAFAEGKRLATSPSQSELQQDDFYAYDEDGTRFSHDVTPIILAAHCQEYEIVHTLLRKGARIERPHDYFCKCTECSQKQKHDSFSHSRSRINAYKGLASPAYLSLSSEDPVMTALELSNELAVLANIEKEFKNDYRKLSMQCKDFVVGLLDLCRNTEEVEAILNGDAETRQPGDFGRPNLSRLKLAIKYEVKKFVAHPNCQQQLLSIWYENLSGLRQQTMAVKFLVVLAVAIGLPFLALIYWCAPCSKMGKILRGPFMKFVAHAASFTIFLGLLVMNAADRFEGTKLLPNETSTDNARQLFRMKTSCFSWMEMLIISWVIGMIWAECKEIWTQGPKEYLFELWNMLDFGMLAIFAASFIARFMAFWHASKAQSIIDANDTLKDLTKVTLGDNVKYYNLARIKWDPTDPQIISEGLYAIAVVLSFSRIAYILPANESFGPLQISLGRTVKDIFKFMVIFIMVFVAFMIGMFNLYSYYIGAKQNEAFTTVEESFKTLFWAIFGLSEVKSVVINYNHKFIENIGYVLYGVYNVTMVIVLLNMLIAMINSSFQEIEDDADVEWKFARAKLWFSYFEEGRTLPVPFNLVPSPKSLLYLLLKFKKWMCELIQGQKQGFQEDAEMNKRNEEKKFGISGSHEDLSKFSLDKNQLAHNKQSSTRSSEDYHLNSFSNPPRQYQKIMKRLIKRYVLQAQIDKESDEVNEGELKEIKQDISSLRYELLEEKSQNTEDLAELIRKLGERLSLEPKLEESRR

Row | SMILES | outcome | inhibition
41 | CN(C)CCCN(Cc1cc2cc3c(cc2[nH]c1=O)OCO3)C(=S)NCc1ccco1 | inactive | 
42 | Cc1cc(OCC(=O)Nc2ccc(N3CCN(C)CC3)cc2)ccc1Cl | inactive | 
43 | O=C(Nc1ccccc1Oc1cccnc1)C1CCCN(Cc2ccc(F)cc2)C1 (stereo not given) | inactive | 
44 | Cc1ncsc1CCOC(=O)c1cccc([N+](=O)[O-])c1 | inactive | 
45 | N#C/C(=N\Nc1cccc([N+](=O)[O-])c1)C(=O)c1ccc(Br)cc1 |  | 21.5% (active)
46 | CC(NC(=O)c1ccco1)C(c1cccs1)N1CCN(c2ccccc2)CC1 (stereo not given) | inactive | 
47 | O=C(Cc1ccccc1[N+](=O)[O-])OCc1cccc([N+](=O)[O-])c1 | inactive | 
48 | CCOc1cc(CNCCCN2CCOCC2)cc(Br)c1OCc1ccccc1Cl | inactive | 
49 | O=C(NCCN1CCOCC1)c1cc2sccc2n1Cc1ccc(F)cc1 | inactive | 
50 | Cn1c(-c2ccc(F)cc2)cnc1NCc1ccc(F)cc1F | inactive | 
51 | Cc1[nH]c2ccc(C(=O)OC(C)C(=O)N(C)c3ccccc3)cc2c1C (stereo not given) | inactive | 
52 | COc1cc(/C=C2\SC(=O)N(c3ccccc3Cl)C2=O)cc([N+](=O)[O-])c1O | inactive | 
53 | Cc1ccc2nc(C)cc(Nc3ccc4c(c3)OCCO4)c2c1 |  | 50% (active)
54 | CC1CCN(CCCOc2ccc(OCc3ccccc3)cc2)CC1 | inactive | 
55 | COCCn1c(SCC(=O)c2ccccc2)nc2ccccc2c1=O | inactive | 
56 | O=C(c1ccco1)N1CCN(C/C=C/c2ccccc2)CC1 | inactive | 
57 | Nc1cc(N2CCCCC2)c([N+](=O)[O-])cc1Cl | inactive | 
58 | Cc1cc(Cl)c2oc(C(=O)N(C)Cc3nccn3C)c(C)c2c1 | inactive | 
59 | COc1ccccc1C(=O)Nc1ccc2c(c1)CCCN2C(=O)c1cccs1 | inactive | 
60 | COCCNc1c2c(nc3ccccc13)CCC2 |  | 37.5% (active)

Row | SMILES | outcome | inhibition
61 | Cc1onc(-c2c(F)cccc2Cl)c1C(=O)N(C)CC(=O)Nc1cccc(F)c1 | inactive | 
62 | Cc1cc(C)c(S(=O)(=O)c2ccccc2C)c(OCC(C)(C)C)n1 | inactive | 
63 | CCCn1c(=O)c2ccccc2n2c(SCCOc3ccccc3)nnc12 | inactive | 
64 | CCOc1ccccc1N(C(=O)c1snc(C(N)=O)c1N)C(C(=O)NCc1ccccc1)c1ccc(O)cc1 (stereo not given) | inactive | 
65 | Cc1oc(-c2ccoc2)nc1CN(Cc1ccccc1)CC1CC1 | inactive | 
66 | CCCN1CN(Cc2ccco2)c2nc3ccccc3n2C1 | inactive | 
67 | O=C(O)c1ccc(CSc2nc(-c3ccc(Cl)cc3)cc(C(F)(F)F)n2)cc1 | inactive | 
68 | CCCCc1nc2ccccc2c(N)c1CCC (tested in a mixture with another compound) |  | 18% (active)
69 | CCOC(=O)c1c(NC(=O)/C=C/C(=O)O)sc(C)c1-c1ccc(C(C)(C)C)cc1 | inactive | 
70 | C=C(C)Cn1c(SCC)nc2ccccc2c1=O | inactive | 
71 | O=C(Nc1ccccc1N1CCN(C(=O)c2ccc(Cl)cc2)CC1)c1cccc([N+](=O)[O-])c1 | inactive | 
72 | CCOC(=O)C1(CCc2ccccc2)CCN(Cc2ccccn2)CC1 | inactive | 
73 | c1csc(CNc2nc(-c3cccs3)nc3ccccc23)c1 | inactive | 
74 | O=C(c1cccc(C(=O)N2CCN(c3ccccc3)CC2)c1)N1CCN(c2ccccc2)CC1 | inactive | 
75 | CCCCN(CCCC)/C(N)=N/c1nc(C)cc(C)n1 | inactive | 
76 | O=C(C1CCN(CC2CC=CCC2)CC1)N(CCc1ccccc1)Cc1ccccc1 (stereo not given) |  | 32.5% (active)
77 | CCOC(=O)c1c(NC(=O)C2CC(Cl)=CCC2C(=O)O)sc2c1CCCCC2 (stereo not given) | inactive | 
78 | COc1ccc(C)cc1N(C(=O)c1snc(C(N)=O)c1N)C(C(=O)NC1CCCCC1)c1ccc(C)o1 (stereo not given) | inactive | 
79 | CCOC(=O)c1c(N)sc(C(O)(C(F)(F)F)C(F)(F)F)c1-c1ccccc1 | inactive | 
80 | CNc1nc(NCc2ccccc2)c2ccccc2n1 |  | 50.5% (active)
